Results from PMC8161485 (ACS Central Science, 2021).
Numbering of substitutions follows the chain as printed.

Tests used:
[1] = system: AML01 primary AML specimen; experiment: Cell viability of primary AML specimen AML01; format: cell-based; details: Homo sapiens, AML01, read-out: AML01 LC50
Outline: (§1)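 Primary AML samples came from consenting donors. Live mononuclear cells were isolated on a Ficoll-Paque density gradient and cryopreserved, with 40–70% viability after thawing. Cells were kept at 37 °C, humidified, 5% CO2.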

[2] = target: T1, P450BM3 variant V-H10(A87I) (Priestia megaterium, UniProt P14779, A181T/A185V/A198V/A291V/E253G/F206C/F88I/H237Q/L354V/P143S/R256S/S227R/T176I/V79N); experiment: Heme spin shift binding of MCL to P450 variant V-H10; set-up: species or system Bacillus megaterium
T1 sequence (P14779 1-1049 V79N/F88I/P143S/T176I/A181T/A185V/A198V/F206C/S227R/H237Q/E253G/R256S/A291V/L354V): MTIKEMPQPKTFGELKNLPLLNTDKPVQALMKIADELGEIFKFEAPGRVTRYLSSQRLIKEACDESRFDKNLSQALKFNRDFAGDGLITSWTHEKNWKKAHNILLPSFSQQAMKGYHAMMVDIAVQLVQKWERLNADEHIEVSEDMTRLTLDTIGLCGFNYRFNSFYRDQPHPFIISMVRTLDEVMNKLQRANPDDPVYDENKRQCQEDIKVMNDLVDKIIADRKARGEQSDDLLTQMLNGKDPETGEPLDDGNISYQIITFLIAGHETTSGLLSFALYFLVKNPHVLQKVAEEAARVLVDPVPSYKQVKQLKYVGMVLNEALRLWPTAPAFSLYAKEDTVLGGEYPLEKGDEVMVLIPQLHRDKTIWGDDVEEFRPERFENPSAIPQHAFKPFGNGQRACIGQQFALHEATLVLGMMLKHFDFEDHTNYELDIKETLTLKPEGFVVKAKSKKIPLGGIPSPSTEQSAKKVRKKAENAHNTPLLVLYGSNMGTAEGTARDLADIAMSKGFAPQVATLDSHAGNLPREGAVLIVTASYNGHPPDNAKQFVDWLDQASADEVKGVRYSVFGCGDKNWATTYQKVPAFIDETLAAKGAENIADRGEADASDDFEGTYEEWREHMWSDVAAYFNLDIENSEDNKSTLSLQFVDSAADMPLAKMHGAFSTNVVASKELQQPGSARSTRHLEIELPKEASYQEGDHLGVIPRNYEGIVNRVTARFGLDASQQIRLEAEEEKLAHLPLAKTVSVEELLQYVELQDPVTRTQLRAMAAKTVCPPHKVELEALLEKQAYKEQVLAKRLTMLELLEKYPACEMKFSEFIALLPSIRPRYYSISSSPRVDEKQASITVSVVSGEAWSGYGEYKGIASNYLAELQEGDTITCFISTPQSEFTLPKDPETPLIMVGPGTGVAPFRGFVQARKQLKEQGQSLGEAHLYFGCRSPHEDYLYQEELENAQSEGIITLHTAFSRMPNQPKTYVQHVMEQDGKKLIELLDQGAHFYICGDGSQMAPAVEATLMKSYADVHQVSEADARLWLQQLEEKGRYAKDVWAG
Outline: (§2)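 Purified P450 (3 μM) in 50 mM potassium phosphate, pH 8.0, titrated with test compound (5–2000 μM) from a 50 mM ethanol stock. A difference spectrum (350–500 nm) was taken at each step. Absorbance change at 390/420 nm (high/low spin) was plotted against concentration, with KD from a nonlinear 1:1 binding fit. At least triplicate, room temperature.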

P450BM3 variant V-F10 = target: T2, P450BM3 variant V-F10 (Priestia megaterium, UniProt P14779, A181T/A185V/A198V/A291V/E253G/F206C/F82V/F88A/H237Q/L354V/P143S/R256S/S227R/T176I/V79F); experiment: Heme spin shift binding of MCL to P450 variant V-F10; set-up: species or system Bacillus megaterium
T2 sequence (P14779 1-1049 V79F/F82V/F88A/P143S/T176I/A181T/A185V/A198V/F206C/S227R/H237Q/E253G/R256S/A291V/L354V): T1 sequence (P14779 1-1049 V79N/F88I/P143S/T176I/A181T/A185V/A198V/F206C/S227R/H237Q/E253G/R256S/A291V/L354V) with N79F, F82V, I88A
Outline: as §2

[3] = system: AML02 primary AML specimen; experiment: Cell viability of primary AML specimen AML02; format: cell-based; details: Homo sapiens, read-out: AML02 LC50
Outline: as §1

[4] = system: primary AML specimens derived from patients with relapsed AML; experiment: Activity against the four primary AML specimens; format: cell-based; details: Homo sapiens, read-out: LC50 across the four primary AML specimens

Work on `C=C1C(=O)O[C@H]2[C@H]1CCC(C)=C1CC[C@@](C)(O)[C@@H]12` [MCL, micheliolide] yielded a CC50 [1] of 18.8 µM, a Kd [2] of 1250 ± 54 µM and a Kd (P450BM3 variant V-F10) of 88 ± 18 µM. For the same compound, the CC50 [3] was 20.3 µM and the CC50 [4] was 19 to 22 µM.
